Measurements published in ChEMBL document CHEMBL4024803, “New Steroidal 4-Aminoquinolines Antagonize Botulinum Neurotoxin Serotype A in Mouse Embryonic Stem Cell Derived Motor Neurons in Postintoxication Model” (J Med Chem, 2018).

What was measured:
[1] = target: Botulinum neurotoxin type A (Clostridium botulinum) (UniProt P0DPI0); experiment: Inhibition of Clostridium botulinum BoNT/A holotoxin-mediated SNAP-25 cleavage in mouse HBG3 cell-derived motor neurons assessed as full length of SNAP-25 at 20 uM treated at 60 mins post intoxication by Western blot method relative to control; parameters: scale not given: the % may be the effect or the level left
[2] = target: Botulinum neurotoxin type A (Clostridium botulinum) (UniProt P0DPI0); experiment: (§1) Inhibition of Clostridium botulinum BoNT/A holotoxin-mediated SNAP-25 cleavage in mouse HBG3 cell-derived motor neurons preincubated for 30 mins followed by intoxication measured after 4 hrs by Western blot method
[3] = target: T1, Botulinum neurotoxin type A (Clostridium botulinum, UniProt P0DPI0); experiment: as §1
[4] = system: Mus musculus; experiment: Toxicity in mouse assessed as effect on behavior at 160 mg/kg, po administered for 3 days measured 2 times a day for 30 days; format: organism-based; conditions: in vivo, 720 h
Procedure, shortened: (§2)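 Groups of five healthy mice were dosed per os for three consecutive days, suspended in 0.5% hydroxyethylcellulose–0.1% Tween 80. Behaviour and appearance were monitored twice daily for 30 days, with survival assessed at 30 days. Non-toxic was defined as all 5 surviving with normal appearance and behaviour.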

[5] = target: Botulinum neurotoxin type A (Clostridium botulinum) (UniProt P0DPI0); experiment: Inhibition of Clostridium botulinum BoNT/A light chain at 20 uM using P39 as substrate preincubated for 10 mins followed by substrate addition measured after 10 mins by HPLC method relative to control
Procedure, shortened: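 Purified BoNT/A light chain (20 nM) with 0.2 mg/mL BSA in 50 mM HEPES pH 7.4, preincubated with compound for 10 min at room temperature. Cleavage fragments were separated by reversed-phase HPLC (214/280 nm). Percent inhibition was taken from fragment peak areas with vs without compound. Mean of three experiments.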

[6] = system: Mus musculus; experiment: Toxicity in mouse assessed as effect on appearance at 160 mg/kg, po administered for 3 days measured 2 times a day for 30 days; format: organism-based; conditions: in vivo, 720 h; procedure, shortened: as §2
[7] = Distribution co-efficient, log D of the compound at pH 1 by reversed-phase thin-layer chromatographic method; format: physicochemical; conditions: buffer
Procedure, shortened: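 Reversed-phase thin-layer chromatography at pH 1, mobile phase MeOH/HCl (70/30).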

[8] = target: Botulinum neurotoxin type A (Clostridium botulinum) (UniProt P0DPI0); experiment: Inhibition of Clostridium botulinum BoNT/A holotoxin-mediated SNAP-25 cleavage in mouse HBG3 cell-derived motor neurons assessed as full length of SNAP-25 at 20 uM treated at 30 mins post intoxication by Western blot method relative to control; parameters: scale not given: the % may be the effect or the level left
[9] = target: Botulinum neurotoxin type A (Clostridium botulinum) (UniProt P0DPI0); experiment: Inhibition of Clostridium botulinum BoNT/A holotoxin-mediated SNAP-25 cleavage in mouse HBG3 cell-derived motor neurons assessed as full length of SNAP-25 at 20 uM preincubated for 30 mins followed by intoxication measured after 4 hrs by Western blot method relative to control; parameters: scale not given: the % may be the effect or the level left
[10] = target: Botulinum neurotoxin type A (Clostridium botulinum) (UniProt P0DPI0); experiment: Inhibition of Clostridium botulinum BoNT/A holotoxin-mediated SNAP-25 cleavage in mouse HBG3 cell-derived motor neurons assessed as full length of SNAP-25 at 10 uM preincubated for 30 mins followed by intoxication measured after 4 hrs by Western blot method relative to control; parameters: scale not given: the % may be the effect or the level left
[11] = system: Mus musculus; experiment: Toxicity in mouse assessed as effect on survival at 160 mg/kg, po administered for 3 days measured after 30 days; format: organism-based; conditions: in vivo, 720 h; procedure, shortened: as §2
[12] = Distribution co-efficient, log D of the compound at pH 10 by reversed-phase thin-layer chromatographic method; format: physicochemical; conditions: buffer
Procedure, shortened: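 Reversed-phase thin-layer chromatography at pH 10, mobile phase acetone/NH3/H2O (85/5/10).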

[13] = target: Botulinum neurotoxin type A (Clostridium botulinum) (UniProt P0DPI0); experiment: (§3) Inhibition of Clostridium botulinum BoNT/A light chain using P39 as substrate preincubated for 10 mins followed by substrate addition measured after 10 mins by HPLC method
[14] = target: T1, Botulinum neurotoxin type A; experiment: as §3
[15] = system: Mus musculus; experiment: In vivo inhibition of Clostridium botulinum BoNT/A in CD1 mouse assessed as mouse survival at 1 mg/kg, ip administered 3 hrs post intoxication measured over 24 hrs relative to control; format: functional
[16] = target: Botulinum neurotoxin type A (Clostridium botulinum) (UniProt P0DPI0); experiment: Inhibition of Clostridium botulinum BoNT/A holotoxin-mediated SNAP-25 cleavage in mouse HBG3 cell-derived motor neurons assessed as full length of SNAP-25 at 16 uM treated at 30 mins post intoxication by Western blot method relative to control; parameters: scale not given: the % may be the effect or the level left
[17] = target: Botulinum neurotoxin type A (Clostridium botulinum) (UniProt P0DPI0); experiment: Inhibition of Clostridium botulinum BoNT/A holotoxin-mediated SNAP-25 cleavage in mouse HBG3 cell-derived motor neurons assessed as full length of SNAP-25 at 16 uM preincubated for 30 mins followed by intoxication measured after 4 hrs by Western blot method relative to control; parameters: scale not given: the % may be the effect or the level left
[18] = target: Botulinum neurotoxin type A (Clostridium botulinum) (UniProt P0DPI0); experiment: Inhibition of Clostridium botulinum BoNT/A holotoxin-mediated SNAP-25 cleavage in mouse HBG3 cell-derived motor neurons assessed as full length of SNAP-25 at 8 uM preincubated for 30 mins followed by intoxication measured after 4 hrs by Western blot method relative to control; parameters: scale not given: the % may be the effect or the level left
[19] = target: Botulinum neurotoxin type A (Clostridium botulinum) (UniProt P0DPI0); experiment: Inhibition of Clostridium botulinum BoNT/A holotoxin-mediated SNAP-25 cleavage in mouse HBG3 cell-derived motor neurons assessed as full length of SNAP-25 at 64 uM treated at 30 mins post intoxication by Western blot method relative to control; parameters: scale not given: the % may be the effect or the level left

Q: For `CN(CCCCCCCCNc1ccnc2ccccc12)Cc1ccc(-c2ccc(-c3ccc(C#N)cc3)s2)cc1`, which Activity [1] is on record?
A: Its Activity is 22%.

Q: And the inhibition [2]?
A: Its inhibition is “Dose-dependent effect”.

Q: And the IC50 [3]?
A: Its IC50 is 5 to 10 µM.

Q: And the Activity [4]?
A: Its Activity is “Non-Toxic”.

Q: What about the inhibition [5] of the same compound?
A: Its inhibition is 35%.

Q: What about the Activity [6] of the same compound?
A: Its Activity is “Non-Toxic”.

Q: What about the chromatographic logD [7] of the same compound?
A: The chromatographic logD was 3.33.

Q: What about the Activity [8] of the same compound?
A: Its Activity is 34%.

Q: And the Activity [9]?
A: Its Activity is 60%.

Q: And the Activity [10]?
A: The Activity was 54%.

Q: And the Activity [11]?
A: The Activity was “Non-Toxic”.

Q: Which results are given for `CC(CCN(C)CC12CC3CC(CC(C3)C1)C2)Nc1ccnc2cc(Cl)ccc12` (stereo not drawn)?
A: Activity [1]: 16%; inhibition [2]: Dose-dependent effect; IC50 [3]: < 10 µM; inhibition [5]: 67%; chromatographic logD [12]: 3.47; Activity [8]: 15%; inhibition [13]: Dose-dependent effect; IC50 [14]: 11.7 µM; Activity [9]: 72%; Activity [10]: 63%

Q: With `CC(CCCNc1ccnc2ccccc12)NCc1ccc(-c2csc3ccc(F)cc23)cc1` (stereo not drawn) as the compound, how does the Activity [1] read?
A: The Activity was 17%.

Q: And the inhibition [2]?
A: The inhibition was “Dose-dependent effect”.

Q: And the IC50 [3]?
A: Its IC50 is 10 to 20 µM.

Q: And the Activity [4]?
A: The Activity was “Non-Toxic”.

Q: What about the inhibition [5] of the same compound?
A: The inhibition was 75%.

Q: And the Activity [6]?
A: The Activity was “Non-Toxic”.

Q: What about the chromatographic logD [12] of the same compound?
A: The chromatographic logD was 3.85.

Q: And the Activity [8]?
A: The Activity was 16%.

Q: What about the inhibition [13] of the same compound?
A: The inhibition was “Dose-dependent effect”.

Q: What about the IC50 [14] of the same compound?
A: The IC50 was 7.4 µM.

Q: And the Activity [9]?
A: Its Activity is 68%.

Q: And the Activity [10]?
A: The Activity was 58%.

Q: What about the Activity [11] of the same compound?
A: Its Activity is “Non-Toxic”.

Q: Which inhibition [2] does the source give for `CC(CCCN(C)Cc1ccc(-c2csc3ccc(C#N)cc23)cc1)Nc1ccnc2ccccc12` (stereo not drawn) here?
A: The inhibition was “Dose-dependent effect”.

Q: What about the IC50 [3] of the same compound?
A: The IC50 was 10 to 20 µM.

Q: And the inhibition [5]?
A: Its inhibition is 27%.

Q: And the chromatographic logD [12]?
A: Its chromatographic logD is 3.42.

Q: What about the Activity [9] of the same compound?
A: The Activity was 64%.

Q: And the Activity [10]?
A: The Activity was 59%.

Q: With `CC(=O)O[C@H]1C[C@H]2[C@@H]([C@H](OC(C)=O)C[C@@H]3C[C@H](N)CC[C@@]32C)[C@@H]2CC[C@H]([C@H](C)CCCNCCCCNc3ccnc4ccccc34)[C@@]12C` as the compound, how does the Activity [1] read?
A: Its Activity is 49%.

Q: And the inhibition [2]?
A: The inhibition was “Dose-dependent effect”.

Q: And the IC50 [3]?
A: The IC50 was 10 to 20 µM.

Q: What about the inhibition [5] of the same compound?
A: Its inhibition is 80%.

Q: And the chromatographic logD [7]?
A: Its chromatographic logD is 2.14.

Q: What about the Activity [8] of the same compound?
A: Its Activity is 48%.

Q: And the inhibition [13]?
A: Its inhibition is “Dose-dependent effect”.

Q: And the IC50 [14]?
A: The IC50 was 5.7 µM.

Q: What about the Activity [9] of the same compound?
A: Its Activity is 67%.

Q: And the Activity [10]?
A: Its Activity is 28%.

Q: With `O=C(N/N=C/c1cc(O)c(O)cc1O)c1cc2ccccc2cc1O` as the compound, how does the survival at 1 mg/kg [15] read?
A: Its survival at 1 mg/kg is 30%.

Q: What does the source list for `C[C@H](CCCNCCCCNc1ccnc2cc(Cl)ccc12)[C@H]1CC[C@H]2[C@@H]3[C@H](O)C[C@@H]4C[C@H](N)CC[C@]4(C)[C@H]3C[C@H](O)[C@]12C`?
A: inhibition [2]: Dose-dependent effect; IC50 [3]: 8 to 16 µM; Activity [16]: 49%; inhibition [5]: 48%; Activity [17]: 58%; Activity [18]: 58%; chromatographic logD [7]: 2.97; Activity [19]: 69%; Activity [10]: 46%

Q: For `N#Cc1ccc(-c2ccc(-c3ccc(CNCCCCCCCCNc4ccnc5ccccc45)cc3)s2)cc1`, which Activity [1] is on record?
A: Its Activity is 19%.

Q: What about the inhibition [2] of the same compound?
A: Its inhibition is “Dose-dependent effect”.

Q: What about the IC50 [3] of the same compound?
A: The IC50 was 10 to 20 µM.

Q: What about the Activity [4] of the same compound?
A: The Activity was “Non-Toxic”.

Q: What about the inhibition [5] of the same compound?
A: The inhibition was 77%.

Q: And the Activity [6]?
A: The Activity was “Non-Toxic”.

Q: What about the chromatographic logD [7] of the same compound?
A: The chromatographic logD was 3.42.

Q: And the Activity [8]?
A: The Activity was 20%.

Q: And the inhibition [13]?
A: The inhibition was “Dose-dependent effect”.

Q: What about the IC50 [14] of the same compound?
A: The IC50 was 6.8 µM.

Q: And the Activity [9]?
A: Its Activity is 70%.

Q: And the Activity [10]?
A: Its Activity is 31%.

Q: And the Activity [11]?
A: Its Activity is “Non-Toxic”.
